Reference: ChEMBL document CHEMBL5150021, “Identification of 5-(Aryl/Heteroaryl)amino-4-quinolones as Potent Membrane-Disrupting Agents to Combat Antibiotic-Resistant Gram-Positive Bacteria” (J Med Chem, 2022)
Converted amounts (≈) assume the structure as drawn. The source made the active and inactive calls. The calls are words filed in the database; no cut-off is given here.

Columns and labels:
Staphylococcus aureus [1] = test: Antibacterial activity against methicillin resistant Staphylococcus aureus FPR3757 assessed as inhibition of bacterial growth incubated for 24 hrs by CLSI based method; type: functional; details: read-out: MIC100
Procedure, shortened: (§1)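 It was mixed 1:1 with twofold serial compound dilutions and incubated stationary at 37 °C for 24 h. MIC was the lowest concentration giving complete inhibition of observable growth, with an oxacillin control.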

Staphylococcus aureus [2] = test: Antibacterial activity against methicillin-resistant Staphylococcus aureus MW2 assessed as inhibition of bacterial growth incubated for 24 hrs by CLSI based method; type: functional
Procedure, shortened: (§2)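 Broth microdilution per CLSI. Equal volume of twofold serial compound dilutions added. Incubated stationary at 37 °C for 24 h. MIC taken as lowest concentration giving complete inhibition of visible growth. Oxacillin control for Gram-positives, ceftriaxone for Gram-negatives.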

Staphylococcus aureus [3] = test: Antibacterial activity against methicillin-resistant Staphylococcus aureus COL assessed as inhibition of bacterial growth incubated for 24 hrs by CLSI based method; type: functional; procedure, shortened: as §2
Staphylococcus aureus [4] = test: Antibacterial activity against methicillin-resistant Staphylococcus aureus N315 assessed as inhibition of bacterial growth incubated for 24 hrs by CLSI based method; type: functional; procedure, shortened: as §2
Staphylococcus aureus [5] = test: Antibacterial activity against methicillin-resistant Staphylococcus aureus NRS71 assessed as inhibition of bacterial growth incubated for 24 hrs by CLSI based method; type: functional; procedure, shortened: as §2
[6] = system: Staphylococcus epidermidis; test: Antibacterial activity against Staphylococcus epidermidis NIF104008 assessed as inhibition of bacterial growth incubated for 24 hrs by CLSI based method; type: functional; procedure, shortened: as §2
[7] = system: Staphylococcus epidermidis; test: Antibacterial activity against Staphylococcus epidermidis NIF104003 assessed as inhibition of bacterial growth incubated for 24 hrs by CLSI based method; type: functional; procedure, shortened: as §2
Enterococcus faecalis [8] = test: Antibacterial activity against Enterococcus faecalis ATCC700802 assessed as inhibition of bacterial growth incubated for 24 hrs by CLSI based method; type: functional; procedure, shortened: as §2
Enterococcus faecalis [9] = test: Antibacterial activity against Enterococcus faecalis DHMC #1 assessed as inhibition of bacterial growth incubated for 24 hrs by CLSI based method; type: functional; procedure, shortened: as §2
Enterococcus faecium [10] = test: Antibacterial activity against Enterococcus faecium ATCC19579 assessed as inhibition of bacterial growth incubated for 24 hrs by CLSI based method; type: functional; procedure, shortened: as §2
Enterococcus faecium [11] = test: Antibacterial activity against Enterococcus faecium DHMC #1 assessed as inhibition of bacterial growth incubated for 24 hrs by CLSI based method; type: functional; procedure, shortened: as §2
Escherichia coli = test: Antibacterial activity against Escherichia coli DHMC-1 assessed as inhibition of bacterial growth incubated for 24 hrs by CLSI based method; type: functional; procedure, shortened: as §2
Klebsiella pneumoniae = test: Antibacterial activity against Klebsiella pneumoniae 7117 assessed as inhibition of bacterial growth incubated for 24 hrs by CLSI based method; type: functional; procedure, shortened: as §2
Enterobacter cloacae = test: Antibacterial activity against Enterobacter cloacae ND-21 assessed as inhibition of bacterial growth incubated for 24 hrs by CLSI based method; type: functional; procedure, shortened: as §2
Candida albicans = test: Antifungal activity against Candida albicans SC5314 assessed as inhibition of bacterial growth incubated for 24 hrs by CLSI based method; type: functional
Procedure, shortened: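 Broth microdilution per CLSI. It is mixed 1:1 with twofold serial compound dilutions and incubated stationary at 35 °C for 24 h. MIC is read as the lowest concentration with no observable growth.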

Staphylococcus aureus [12] = test: Antibacterial activity against community-associated methicillin-resistant Staphylococcus aureus USA300 FPR3757 assessed as inhibition of bacterial growth incubated for 24 hrs by CLSI based method; type: functional; procedure, shortened: as §1
Staphylococcus simulans [13] = test: Antibacterial activity against Staphylococcus simulans assessed as inhibition of DNA synthesis at 0.5 to 5 times MIC measured upto 60 mins by [3H]-thymidine incorporation based scintillation counter analysis; type: functional, organism-based; details: DDE = dose-dependent effect
Procedure, shortened: (§3)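 S. simulans was grown in cation-adjusted Mueller–Hinton medium at 37 °C. […] Samples were taken at 0–60 min, precipitated with ice-cold 10% TCA, filtered and counted. Inhibition at 60 min is relative to DMSO control; triplicate.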

Staphylococcus simulans [14] = test: Antibacterial activity against Staphylococcus simulans assessed as inhibition of RNA synthesis at 0.5 to 5 times MIC measured upto 60 mins by [3H]-uridine incorporation based scintillation counter analysis; type: functional, organism-based; details: DDE = dose-dependent effect; procedure, shortened: as §3
Staphylococcus simulans [15] = test: Antibacterial activity against Staphylococcus simulans assessed as inhibition of protein synthesis at 0.5 to 5 times MIC measured upto 60 mins by [3H]-L-isoleucine incorporation based scintillation counter analysis; type: functional, organism-based; details: DDE = dose-dependent effect; procedure, shortened: as §3
Staphylococcus simulans [16] = test: Antibacterial activity against Staphylococcus simulans assessed as inhibition of DNA synthesis at 5 times MIC measured upto 60 mins by [3H]-thymidine incorporation based scintillation counter analysis; type: functional; details: 1 h
Procedure, shortened: (§4)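 Aliquots taken 0–60 min, precipitated with ice-cold 10% TCA, filtered, washed, scintillation counted. Percent inhibition is relative to DMSO control at 60 min; triplicate.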

Staphylococcus simulans [17] = test: Antibacterial activity against Staphylococcus simulans assessed as inhibition of RNA synthesis at 5 times MIC measured upto 60 mins by [3H]-uridine incorporation based scintillation counter analysis; type: functional; details: 1 h; procedure, shortened: as §4
Staphylococcus simulans [18] = test: Antibacterial activity against Staphylococcus simulans assessed as inhibition of protein synthesis at 5 times MIC measured upto 60 mins by [3H]-L-isoleucine incorporation based scintillation counter analysis; type: functional; details: 1 h; procedure, shortened: as §4
Staphylococcus simulans [19] = test: Antibacterial activity against Staphylococcus simulans assessed as inhibition of cell wall synthesis at 5 times MIC measured upto 60 mins by [3H]-glucosamine incorporation based scintillation counter analysis; type: functional; details: 1 h; procedure, shortened: as §4
Staphylococcus aureus [20] = test: Antibacterial activity against methicillin resistant Staphylococcus aureus FPR3757 assessed as inhibition of bacterial growth incubated for 24 hrs in presence of 10% FBS by CLSI based method; type: functional
Procedure, shortened: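 CLSI broth microdilution against MRSA FPR3757 (USA300) in Mueller–Hinton broth supplemented with 10% serum (fetal bovine or mouse). Inoculum 10⁶ CFU/mL with twofold serial compound dilutions, stationary incubation at 37 °C for 24 h. MIC read as lowest concentration with complete inhibition of visible growth.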

Staphylococcus aureus [21] = test: microbe, parasite or virus in culture; details: USA300 FPR3757, 24 h
Erythrocyte = test: Hemolytic activity in sheep erythrocytes at 32 ug/ml incubated for 1 hr; type: toxicity, cell-based, Ovis aries; details: dose 32 µg/ml
Procedure, shortened: (§5)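 4% sheep erythrocytes mixed 1:1 with twofold serial compound dilutions in PBS, incubated stationary 1 h at 37 °C, then centrifuged at 500g for 5 min. Supernatant A540 is measured and percent hemolysis is calculated relative to DMSO vehicle (0%) and Triton X-100 (100%). Triplicate, mean ± SD.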

[22] = Cytotoxicity against sheep erythrocytes assessed as reduction in cell viability; type: toxicity, cell-based, Ovis aries, Erythrocyte; procedure, shortened: as §5
[23] = Therapeutic index, ratio of CC50 for Cytotoxicity against sheep erythrocytes to MIC for antibacterial activity against methicillin resistant Staphylococcus aureus FPR3757; type: toxicity
Procedure, shortened: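 Ratio of erythrocyte CC50 to MRSA FPR3757 MIC. For hemolysis, 4% washed sheep erythrocytes were mixed 1:1 with twofold compound dilutions in PBS and incubated 1 h at 37 °C. Supernatant A540 was read after centrifugation and normalized between DMSO and Triton X-100 (100% lysis). Triplicates. Highest concentration tested: 32 μg/mL.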

Cell membrane [24] = test: Induction of cell membrane damage in Staphylococcus aureus USA300 assessed as cross-wall-septum formation with reduced splitting at 1 times MIC measured after 10 mins by TEM analysis; type: subcellular
Cell membrane [25] = test: Induction of cell membrane damage in Staphylococcus aureus USA300 assessed as mesosome-like membrane inclusions at 1 times MIC measured after 1 hrs by TEM analysis
Procedure, shortened: (§6)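 Fixed in glutaraldehyde/paraformaldehyde in cacodylate pH 7.4, post-fixed with osmium tetroxide, stained with uranyl acetate, resin-embedded, thin-sectioned and imaged by TEM.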

Cell membrane [26] = test: Induction of cell membrane damage in Staphylococcus aureus USA300 assessed as membrane wrinkling at 1 times MIC measured after 1 hrs by TEM analysis; procedure, shortened: as §6
Cell membrane [27] = test: Induction of cell membrane damage in Staphylococcus aureus USA300 assessed as bulging of the septum at 1 times MIC measured after 1 hrs by TEM analysis; procedure, shortened: as §6
[28] = Induction of drug resistance in Staphylococcus aureus FPR3757 assessed as increase in MIC incubated for 65 days (reference value: 0.25 ug/ml); type: functional; details: FPR3757, 1560 h, time 65 day

Structure (SMILES)	MIC (Staphylococcus aureus [1]) [µg/mL]	MIC (Staphylococcus aureus [2]) [µg/mL]	MIC (Staphylococcus aureus [3]) [µg/mL]	MIC (Staphylococcus aureus [4]) [µg/mL]	MIC (Staphylococcus aureus [5]) [µg/mL]	MIC [6] [µg/mL]	MIC (Enterococcus faecalis [8]) [µg/mL]	MIC (Enterococcus faecalis [9]) [µg/mL]	MIC (Enterococcus faecium [10]) [µg/mL]	MIC (Escherichia coli) [µg/mL]	MIC (Klebsiella pneumoniae) [µg/mL]	MIC (Enterobacter cloacae) [µg/mL]	MIC (Candida albicans) [µg/mL]	MIC (Staphylococcus aureus [12]) [µg/mL]	inhibition (Staphylococcus simulans [13])	inhibition (Staphylococcus simulans [14])	inhibition (Staphylococcus simulans [15])	inhibition (INH) (Staphylococcus simulans [16]) [%]	inhibition (INH) (Staphylococcus simulans [17]) [%]	inhibition (INH) (Staphylococcus simulans [18]) [%]	also measured
FC(F)(F)c1ccc2c(Nc3ccc(Cl)c(Cl)c3)cc(C(F)(F)F)nc2c1	0.0625 (≈ 0.147 µM)	0.125 (≈ 0.294 µM)	0.25 (≈ 0.588 µM)	0.25 (≈ 0.588 µM)	0.25 (≈ 0.588 µM)	0.125 (≈ 0.294 µM)	0.5 (≈ 1.18 µM)	0.25 (≈ 0.588 µM)	0.125 (≈ 0.294 µM)	> 128	> 128	> 128	> 256	0.0625 (≈ 0.147 µM)	Dde	Dde	Dde	100	100	100	MIC [7]: 0.25 µg/mL (≈ 0.588 µM); MIC (Enterococcus faecium [11]): 0.25 µg/mL (≈ 0.588 µM); inhibition (INH) (Staphylococcus simulans [19]): 100%; MIC (Staphylococcus aureus [20]): 8 µg/mL; MBC (Staphylococcus aureus [21]): 2 µg/mL (≈ 4.7 µM)
O=c1cc(C(F)(F)F)[nH]c2cc(C(F)(F)F)cc(Nc3ccc(Cl)c(Cl)c3)c12	< 0.0625	–	–	–	–	–	–	–	–	–	–	–	–	–	–	–	–	–	–	–	Activity (Erythrocyte): Non-Toxic; CC50 [22]: > 32 µg/mL; selectivity ratio [23]: > 500
FC(F)(F)c1ccc(Nc2cc(C(F)(F)F)nc3cc(C(F)(F)F)ccc23)nc1	0.25 (≈ 0.588 µM)	0.125 (≈ 0.294 µM)	0.25 (≈ 0.588 µM)	0.25 (≈ 0.588 µM)	0.25 (≈ 0.588 µM)	0.125 (≈ 0.294 µM)	16 (≈ 37.6 µM)	1 (≈ 2.35 µM)	1 (≈ 2.35 µM)	> 128	> 128	> 128	> 256	0.25 (≈ 0.588 µM)	Dde	Dde	Dde	100	100	100	inhibition (INH) (Staphylococcus simulans [19]): 100%; Activity (Cell membrane [24]): Active; Activity (Cell membrane [25]): Active; Activity (Cell membrane [26]): Active; Activity (Cell membrane [27]): Active; MIC [28]: 0.5 µg/mL; MIC (Staphylococcus aureus [20]): 4 µg/mL; MBC (Staphylococcus aureus [21]): 8 µg/mL (≈ 18.8 µM)
